Reference: ChEMBL document CHEMBL1124832, “Functionalized congener approach for the design of novel muscarinic agents. Synthesis and pharmacological evaluation of N-methyl-N-[4-(1-pyrrolidinyl)-2-butynyl] amides” (J Med Chem, 1990)

What was measured:
[1] = molecular target: Muscarinic acetylcholine receptor M3 (Homo sapiens) (UniProt P20309); assay: Percent binding affinity at muscarinic acetylcholine receptor M3 from SK-N-SH human neuroblastoma cells in presence of [3H]NMS; assay type: cell-based
Sequence of Muscarinic acetylcholine receptor M3 (Homo sapiens) (P20309 whole entry, looked up): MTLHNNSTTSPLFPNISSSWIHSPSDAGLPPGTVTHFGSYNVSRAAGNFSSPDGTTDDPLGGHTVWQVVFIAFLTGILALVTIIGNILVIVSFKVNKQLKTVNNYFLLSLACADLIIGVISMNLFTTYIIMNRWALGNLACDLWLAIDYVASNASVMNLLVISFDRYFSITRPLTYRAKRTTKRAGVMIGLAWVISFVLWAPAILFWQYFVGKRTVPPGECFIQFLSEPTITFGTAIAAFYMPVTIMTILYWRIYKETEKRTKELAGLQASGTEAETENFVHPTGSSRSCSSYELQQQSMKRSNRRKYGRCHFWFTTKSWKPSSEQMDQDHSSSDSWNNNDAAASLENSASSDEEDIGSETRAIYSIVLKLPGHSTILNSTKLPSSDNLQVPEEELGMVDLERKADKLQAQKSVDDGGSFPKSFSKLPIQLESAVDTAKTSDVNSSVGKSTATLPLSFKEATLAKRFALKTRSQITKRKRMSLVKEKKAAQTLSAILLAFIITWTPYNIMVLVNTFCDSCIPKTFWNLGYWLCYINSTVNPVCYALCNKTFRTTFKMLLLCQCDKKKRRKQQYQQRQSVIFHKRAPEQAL
How it was run: (§1)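 Crude membranes from confluent cells, lysed in 2 mM Tris-HCl (pH 7.1)/1 mM EDTA, homogenized, spun at 50000 g and stored at -70 °C. Membranes (150-300 µg protein) incubated 90 min at 37 °C with 0.5 nM [3H]NMS and 100 µM compound in DMEM-Hepes, then filtered on GF/B. Nonspecific binding taken with 1 µM atropine. Reported as percent displacement; two or three trials in triplicate.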

[2] = molecular target: T1, Muscarinic acetylcholine receptor M4 (Rattus norvegicus) (UniProt P08485); assay: Binding affinity at muscarinic acetylcholine receptor M4 from NG108-15 cell line in presence of [3H]-NMS; assay type: cell-based; how it was run: as §1
T1 sequence (whole entry): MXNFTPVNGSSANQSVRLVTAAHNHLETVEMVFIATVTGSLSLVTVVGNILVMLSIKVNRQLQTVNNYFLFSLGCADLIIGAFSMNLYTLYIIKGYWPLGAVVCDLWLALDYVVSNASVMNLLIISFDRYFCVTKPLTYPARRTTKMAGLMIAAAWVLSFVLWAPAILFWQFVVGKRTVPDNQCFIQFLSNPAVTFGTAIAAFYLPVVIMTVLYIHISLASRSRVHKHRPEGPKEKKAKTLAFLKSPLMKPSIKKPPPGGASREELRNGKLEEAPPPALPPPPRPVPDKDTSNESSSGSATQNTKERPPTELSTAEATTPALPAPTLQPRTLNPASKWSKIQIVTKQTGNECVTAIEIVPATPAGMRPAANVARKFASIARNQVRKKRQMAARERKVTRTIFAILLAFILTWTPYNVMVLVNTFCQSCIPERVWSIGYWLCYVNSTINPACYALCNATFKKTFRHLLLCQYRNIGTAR

[3] = molecular target: T1, Muscarinic acetylcholine receptor M4 (Rattus norvegicus); assay: Percent inhibition against muscarinic acetylcholine receptor M4 from NG108-15 cell line; assay type: cell-based; design: concentration or dose not given beside the values
How it was run: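 NG108-15 cells grown to 90% confluence and preincubated 10 min at 37 °C in 1 mM IBMX in DMEM-Hepes. Compound (100 µM final) and PGE1 (5 µM final) were added for 15 min at 37 °C. cAMP was extracted in 0.1 N HCl for 30 min at room temperature, lyophilized and measured by radioimmunoassay. Reported as percent inhibition versus no-compound control; three trials in triplicate.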

[4] = molecular target: Muscarinic acetylcholine receptor M3 (Homo sapiens) (UniProt P20309); assay: Percent increase in [3H]myo-inositol at muscarinic acetylcholine receptor M3 from SK-N-SH human neuroblastoma cells; assay type: cell-based; design: concentration or dose not given beside the values
How it was run: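 SK-N-SH cells grown in DMEM with 10% newborn calf serum and plated at 100000 cells/well. After 24 h they were labeled overnight with [3H]-myo-inositol (2 µCi/well). Cells were rinsed and preincubated 5 min at 37 °C in 10 mM LiCl DMEM-Hepes, then exposed to 100 µM final compound for 30 min at 37 °C. Reported as percent increase relative to oxotremorine M (100%); two or three trials in triplicate.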

[5] = molecular target: Muscarinic acetylcholine receptor; assay: Binding affinity was determined using [3H]-NMS for Muscarinic acetylcholine receptor in SK-N-SH neuroblastoma cells; assay type: cell-based, Homo sapiens
How it was run: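 SK-N-SH crude membranes from hypotonic lysis (2 mM Tris-HCl pH 7.1, 1 mM EDTA), 50000 g pellets. Competition used varied compound concentrations with 1 nM [3H]NMS in DMEM-Hepes, 60 min at 37°C, then GF/B filtration. Atropine defined nonspecific binding. Ki was obtained by Cheng-Prusoff from the [3H]NMS Kd (saturation, 10 min at 37°C). Means ± SEM of three determinations in duplicate.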

[6] = system: SK-N-SH; assay: Percent inhibition of stimulation of PI turnover of Oxotremorine M (100 uM) in SK-N-SH cells at 100 uM; assay type: functional, Homo sapiens

Structure (SMILES) | Affinity [1] [%] | Affinity [2] [%] | Activity [3] [%] | Activity [4] [%] | Ki [5] [µM] | Inhibition [6] [%]
CN(CC#CCN1CCCC1)C(=O)c1ccccc1 | 40 | 25 | < 1 | 8 | – | –
CC(=O)NCCCCCCCC(=O)N(C)CC#CCN1CCCC1 | 59.1 | 50.4 | < 1 | < 1 | – | –
CC(=O)N(C)C(C)C#CCN1CCCC1 (stereo unspecified) | 99 | 97 | 36 | < 1 | 0.33 | –
CN(CC#CCN1CCCC1)C(=O)CCCCCNC(=O)CCNC(=O)OC(C)(C)C | 59.1 | 57.3 | < 1 | < 1 | – | –
CN(CC#CCN1CCCC1)C(=O)CCCNC(=O)OC(C)(C)C | 32.1 | 24.4 | 3.5 | < 1 | – | –
CN(CC#CCN1CCCC1)C(=O)CCCNC(=O)CCNC(=O)OC(C)(C)C | 39.2 | 38.8 | < 1 | < 1 | – | –
CN(CC#CCN1CCCC1)C(=O)CCCCCCCNC(=O)OC(C)(C)C.O=C(O)C(=O)O | 92.1 | 89 | < 1 | < 1 | 4.9 | –
CN(CC#CCN1CCCC1)C(=O)CCC(=O)O | 6 | 0 | < 1 | < 1 | – | –
CN(CC#CCN1CCCC1)C(=O)CCCCN.O=C(O)C(F)(F)F.O=C(O)C(F)(F)F | 34.4 | 22.4 | 15.8 | < 1 | – | 44
C[N+](C)(C)CC#CCN1CCCC1=O | 52.1 | 96.2 | 64.1 | 100 | – | –
CC(=O)NCCCCC(=O)N(C)CC#CCN1CCCC1 | 29.4 | 17.9 | 5.2 | < 1 | – | –
CN(CC#CCN1CCCC1)C(=O)CCCCCNC(=O)CCN | 70.5 | 56.8 | < 1 | 7 | – | –
CN(CC#CCN1CCCC1)C(=O)CCCCCNC(=O)c1ccccc1 | 51.7 | 52.8 | < 1 | < 1 | – | –
CC(=O)NCCCCCC(=O)N(C)CC#CCN1CCCC1 | 17.4 | 22.7 | 3 | 1 | – | –
CN(CC#CCN1CCCC1)C(=O)CCCNC(=O)c1ccccc1 | 30.3 | 27.7 | < 1 | < 1 | – | –
CN(CC#CCN1CCCC1)C(=O)CCCCCNC(=O)CNC(=O)OC(C)(C)C | 52.6 | 52.3 | < 1 | 3 | – | –
COC(=O)CCC(=O)N(C)CC#CCN1CCCC1 | 28 | 7 | < 1 | < 1 | – | –
CN(CC#CCN1CCCC1)C(=O)CCCCCCNC(=O)OC(C)(C)C.O=C(O)C(=O)O | 81.4 | 77.9 | < 1 | < 1 | 10.9 | –
CN(CC#CCN1CCCC1)C(=O)CCC(=O)NCCN | 25 | 14 | < 1 | < 1 | – | –
CN(CC#CCN1CCCC1)C(=O)CCN.O=C(O)C(F)(F)F.O=C(O)C(F)(F)F | 18.1 | 15.1 | 20.8 | < 1 | – | 20

Structure (SMILES) | Affinity [1] [%] | Affinity [2] [%] | Activity [3] [%] | Activity [4] [%] | Ki [5] [µM] | Inhibition [6] [%]
CN(CC#CCN1CCCC1)C(=O)CCCCCCCN.O=C(O)C(F)(F)F.O=C(O)C(F)(F)F | 93.7 | 92.3 | < 1 | < 1 | 1.4 | –
CN(CC#CCN1CCCC1)C(=O)CCNC(=O)OC(C)(C)C | 45.1 | 36.3 | 12.5 | < 1 | – | –
CC(=O)N(C)CC#CCN1CCCC1 | 88.8 | 79.6 | 63.2 | 48 | 4.96 | –
CN(CC#CCN1CCCC1)C(=O)CCCCCN.O=C(O)C(F)(F)F.O=C(O)C(F)(F)F | 55.9 | 37.9 | 14.3 | < 1 | – | 47
CC(=O)NCCC(=O)N(C)CC#CCN1CCCC1.O=C(O)C(=O)O | 67.4 | 67.7 | 10.2 | < 1 | – | 43
CN(CC#CCN1CCCC1)C(=O)CNC(=O)OC(C)(C)C | 40 | 32.6 | 7 | < 1 | – | –
CN(CC#CCN1CCCC1)C(=O)CCCNC(=O)CCN | 40.5 | 29 | < 1 | 7 | – | –
CN(CC#CCN1CCCC1)C(=O)CCCCNC(=O)OC(C)(C)C | 32.1 | 26.7 | 0.5 | 1 | – | –
CN(CC#CCN1CCCC1)C(=O)CCCCCNC(=O)OC(C)(C)C | 39.1 | 31.9 | < 1 | < 1 | – | –
CC(=O)NCC(=O)N(C)CC#CCN1CCCC1 | 12.5 | 24 | 14.1 | 8 | – | –
CC(=O)NCCCCCCC(=O)N(C)CC#CCN1CCCC1 | 24.6 | 20.4 | 6.9 | 1 | – | –
CN(CC#CCN1CCCC1)C(=O)CCCCCCN.O=C(O)C(F)(F)F.O=C(O)C(F)(F)F | 81.9 | 72.1 | 3 | < 1 | 6.7 | –
CC(=O)NCCCC(=O)N(C)CC#CCN1CCCC1 | 15.6 | 19.1 | 8 | 14 | – | –
CN(CC#CCN1CCCC1)C(=O)CN | 17.3 | 23.5 | 26.1 | < 1 | – | –
CN(CC#CCN1CCCC1)C(=O)CCCCCNC(=O)CN | 65 | 57 | < 1 | < 1 | – | –
CN(CC#CCN1CCCC1)C(=O)CCCN | 20 | 12.1 | 3.7 | < 1 | – | –
CN(CC#CCN1CCCC1)C(=O)CCCNC(=O)CN | 47 | 31 | < 1 | 7 | – | –
CN(CC#CCN1CCCC1)C(=O)c1cccc(Cl)c1 | 55 | 34 | < 1 | 4 | – | –
CN(CC#CCN1CCCC1)C(=O)CCCNC(=O)CNC(=O)OC(C)(C)C | 37.5 | 24.4 | < 1 | < 1 | – | –
